Results filed as inconclusive are left out.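 How the source made its calls, unless noted: active means cell viability at or below a set limit in both duplicate runs, the limit being the all-compound median minus 4 SD (cut at about 23% in these data, passing the limit was not always enough); inconclusive means no clear call, values can overlap the other calls; inactive means the rest.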
Experiments:
[1] = OD615 S. cerevisiae growth inhibition, permissive medium, pilot counter-assay, permissive growth control for S. cerevisiae lifespan shortening project (AID 705;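 active means growth inhibition above 25% in both replicates, a cutoff set 3 SD above the mean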); details: OD615, 24 h, at 10 µM, hits give high values
Summary of the method: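 assay system = Saccharomyces cerevisiae strain carrying genetically modified DeaD replicative-lifespan system | technique = absorbance (optical density) at 615 nm | buffer or medium = permissive raffinose/galactose medium | timing = cells pre-grown 4 h, then 24 h compound exposure, 30 °C humidified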

[2] = Restrictive medium S. cerevisiae growth inhibition, OD615, pilot screen of yeast lifespan reduction project, restrictive growth control (AID 706;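 active means growth inhibition above a set limit, 3 SD over mean compound inhibition, in both replicates, cut at about 43% in these data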;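 further: modified DeaD lifespan yeast strain shifted to restrictive glucose medium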); details: OD615, 48 h, at 10 µM, hits give high values
Summary of the method: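 System: modified S. cerevisiae. Buffer or medium: CSMM-D glucose medium. Incubation: 4 h pre-growth plus 48 h compound exposure, 30 °C. Detection: absorbance (optical density) measured at 615 nm.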

[3] = viability gain of MRP-1-high H69AR cells under doxorubicin, pilot screen, MRP-1 activator project, CellTiter-Glo, duplicate (AID 807;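 active means viability increase at or above a cutoff of the median across tested compounds plus 3 SD, cut at about 8.5% in these data, passing the limit was not always enough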;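 further: compound pretreatment 18-22 h then 72 h combined with doxorubicin; 0% = doxorubicin alone and 100% = vehicle without doxorubicin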); details: H69AR viability with doxorubicin, CellTiter-Glo luminescence; at 10 µM; hits give high values
[4] = growth suppression of beta-catenin knockout HCT116, pilot screen, human colon tumor cells (AID 823); details: CellTiter-Glo, 60 h, at 10 µM, hits give low values;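 further: 0% = wells killed by 20 µM Hyamine and 100% = untreated DMSO cell wells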
[5] = growth suppression of PTEN-deleted HCT116, pilot screen, cell-based, HCT116 clonal line, CellTiter-Glo (AID 824;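 active means viability at or below 27.92% in each of two runs, the all-compound median minus 4 SD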;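 further: 0% = 20 µM Hyamine control and 100% = vehicle cell control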); details: 60 h, at 10 µM, hits give low values
[6] = inhibitors of the yeast RAM network, pilot screen, dse1pr::URA3 reporter, 5-FOA selection (AID 869;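 active means inhibition over a set limit, the all-compound mean plus 3 SD, in both replicate runs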;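 further: 0% = DMSO wells with no growth and 100% = 10 µM 1-NA-PP1 with full growth; RAM network block rescues cells from 5-FOA so hits raise OD615 growth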); details: S. cerevisiae dse1pr::URA3 5-FOA growth, OD615, 2 d; at 10 µM; hits give high values; strain carries analog-sensitive mutant Cbk1 kinase
[7] = RAM signaling pathway blockade in yeast – S. cerevisiae, Pdr1DBD-CYC8 efflux-inhibited sensitized strain, primary screen (AID 1298;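 active means RAM network inhibition above 8.4% in each of two replicates, 3 SD over the compound average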;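 further: 0% = DMSO untreated cells without growth and 100% = 10 µM 1-NA-PP1 full growth; higher means more yeast growth rescued from 5-FOA killing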); details: S. cerevisiae cbk1-as DSE1-URA3 strain, 5-FOA growth OD615, 2 d; at 50 µM; hits give high values

CCOC(=O)c1c(NC(C)=O)no[n+]1[O-]
inactive: growth inhibition [1] -14.2% | growth inhibition [2] -12.3% | viability increase [3] -2.24% | viability [4] 104% | viability [5] 97.1% | inhibition [6] 0.795% | RAM network inhibition [7] 5.03%

COc1ccc(N=C(C)C2=C(O)COC2=O)cc1
inactive: growth inhibition [1] -1.31% | growth inhibition [2] 5.13% | viability increase [3] -3.62% | viability [4] 97.6% | viability [5] 99% | inhibition [6] 1.12% | RAM network inhibition [7] 5.23%

O=C(C1=C(O)C(=O)N(CCN2CCOCC2)C1c1ccncc1)c1ccco1 (stereo unspecified)
inactive: growth inhibition [1] -15.4% | growth inhibition [2] 2.89% | viability increase [3] -3.57% | viability [4] 98.3% | viability [5] 93.2% | inhibition [6] 2.35% | RAM network inhibition [7] 2.42%

CC(C)n1c(NCc2cc(Cl)ccc2O)nc2ccccc21
inactive: growth inhibition [1] -3.83% | growth inhibition [2] -7.78% | viability increase [3] -0.71% | viability [4] 88.8% | viability [5] 87.9% | inhibition [6] -0.06% | RAM network inhibition [7] 1.06%

CCn1cc(Cl)c(C(=O)Nc2nc3ccccc3n2CCN2CCCCC2)n1
inactive: growth inhibition [1] -5% | growth inhibition [2] 13.4% | viability increase [3] -4.57% | viability [4] 88.8% | viability [5] 92.2% | inhibition [6] 0.905% | RAM network inhibition [7] 2.98%

CN1CCN(C(=O)c2ccc3c(c2)N(Cc2cccc(Cl)c2)C(=O)c2ccccc2S3=O)CC1 (stereo unspecified)
inactive: growth inhibition [1] -4.92% | growth inhibition [2] -10.7% | viability increase [3] -3.66% | viability [4] 102% | viability [5] 99.1% | inhibition [6] 0.63% | RAM network inhibition [7] 6.41%

CCOC(=O)C1C(=O)CC(C)(O)C(C(=O)OCC)C1c1ccco1 (stereo unspecified)
inactive: growth inhibition [1] -11% | growth inhibition [2] -5.69% | viability increase [3] -1.04% | viability [4] 101% | viability [5] 103% | inhibition [6] 1.04% | RAM network inhibition [7] 2.45%

Cc1ccc(C(c2sc3ncnn3c2O)N2CCC(C)CC2)cc1 (stereo unspecified)
inactive: growth inhibition [1] 1.13% | growth inhibition [2] 10.3% | viability increase [3] 3.76% | viability [4] 102% | viability [5] 90.2% | inhibition [6] 1.9% | RAM network inhibition [7] 2.69%

COc1cccc(C2CC(c3ccc(C(C)C)cc3)n3nc(N)nc3N2)c1 (stereo unspecified)
inactive: growth inhibition [1] -2.39% | growth inhibition [2] 3.09% | viability increase [3] 0.91% | viability [4] 97.1% | viability [5] 95.7% | inhibition [6] 1.5% | RAM network inhibition [7] 3.94%

Cc1ccc(Cn2c(Sc3nnc(C)s3)nc3c2c(=O)[nH]c(=O)n3C)cc1
inactive: growth inhibition [1] -1.77% | growth inhibition [2] -4.4% | viability increase [3] -2.58% | viability [4] 85.8% | viability [5] 78.6% | inhibition [6] 2.5% | RAM network inhibition [7] 1.84%

Cc1noc(C(=O)N2CC3(C)CC2CC(C)(C)C3)c1Cl (stereo unspecified)
inactive: growth inhibition [1] -13% | growth inhibition [2] -13.2% | viability increase [3] 0.45% | viability [4] 82.9% | viability [5] 83% | inhibition [6] -0.145% | RAM network inhibition [7] 5.28%

COc1ccc(CC(=O)Nc2oc(-c3ccccc3)c(-c3ccccc3)c2C#N)cc1OC
inactive: growth inhibition [1] -6.81% | growth inhibition [2] -2.63% | viability increase [3] -0.77% | viability [4] 76.9% | viability [5] 68.2% | inhibition [6] 1.75% | RAM network inhibition [7] 8.44%

CCCOCCOC(=O)C1=C(C)NC(=O)NC1c1cc(Cl)c(O)c(OC)c1 (stereo unspecified)
inactive: growth inhibition [1] -3.46% | growth inhibition [2] -0.16% | viability increase [3] -0.57% | viability [4] 102% | viability [5] 94.6% | inhibition [6] 0.265% | RAM network inhibition [7] -1.04%

CCOC(=O)c1cnn2c(C(F)(F)F)cc(-c3ccccc3)nc12
inactive: growth inhibition [1] -6.86% | growth inhibition [2] -9.75% | viability increase [3] -3.13% | viability [4] 84% | viability [5] 86.9% | inhibition [6] 2.29% | RAM network inhibition [7] 2.4%

N#Cc1nc(COc2ccc(Br)cc2)oc1N1CCCCCC1
inactive: growth inhibition [1] -13.1% | growth inhibition [2] 3.57% | viability increase [3] 4.39% | viability [4] 62.4% | viability [5] 67.5% | inhibition [6] 2.33% | RAM network inhibition [7] 7.31%

O=C1c2ccccc2C(O)N1Cc1ccco1 (stereo unspecified)
inactive: growth inhibition [1] 5.97% | growth inhibition [2] -0.555% | viability increase [3] -2.36% | viability [4] 93.6% | viability [5] 94.6% | inhibition [6] 0.695% | RAM network inhibition [7] 0.68%

CCn1c(SCC(=O)NCCOc2ccccc2)nc2ccccc2c1=O
inactive: growth inhibition [1] -0.73% | growth inhibition [2] -21.3% | viability increase [3] -1.87% | viability [4] 93.8% | viability [5] 92.6% | inhibition [6] 1.08% | RAM network inhibition [7] 4.35%

COc1ccc(NC(=O)C2c3cc(OC)c(OC)cc3C(=O)N(C)C2c2cccnc2)cc1OC (stereo unspecified)
inactive: growth inhibition [1] -1.76% | growth inhibition [2] -0.86% | viability increase [3] -3.2% | viability [4] 94.8% | viability [5] 95.5% | inhibition [6] 0.645% | RAM network inhibition [7] 4.68%

Source: PubChem BioAssay
